Laboratory results from ChEMBL document CHEMBL1148427, “Diastereoselective synthesis and configuration-dependent activity of (3-substituted-cycloalkyl)glycine pyrrolidides and thiazolidides as dipeptidyl peptidase IV inhibitors” (Bioorg Med Chem Lett, 2004).

Legend:
[1] = Inhibitory activity against human aminopeptidase P
Dipeptidyl peptidase 4 = Dipeptidyl peptidase 4 (Homo sapiens, UniProt P27487); test: Inhibitory activity against human recombinant Dipeptidylpeptidase IV
In short: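 Human recombinant enzyme run in a fluorometric assay with Gly-Pro-AMC as substrate. Cleavage releases fluorescent 7-amino-4-methylcoumarin, which is read to give IC50 values.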

Dipeptidyl peptidase 2 = Dipeptidyl peptidase 2 (Homo sapiens, UniProt Q9UHL4); test: Inhibitory activity against human quiescent cell proline dipeptidase
Prolyl endopeptidase = molecular target: T1, Prolyl endopeptidase (Homo sapiens, UniProt P48147); test: Inhibitory activity against human prolyl endopeptidase
T1 sequence (P48147 whole entry): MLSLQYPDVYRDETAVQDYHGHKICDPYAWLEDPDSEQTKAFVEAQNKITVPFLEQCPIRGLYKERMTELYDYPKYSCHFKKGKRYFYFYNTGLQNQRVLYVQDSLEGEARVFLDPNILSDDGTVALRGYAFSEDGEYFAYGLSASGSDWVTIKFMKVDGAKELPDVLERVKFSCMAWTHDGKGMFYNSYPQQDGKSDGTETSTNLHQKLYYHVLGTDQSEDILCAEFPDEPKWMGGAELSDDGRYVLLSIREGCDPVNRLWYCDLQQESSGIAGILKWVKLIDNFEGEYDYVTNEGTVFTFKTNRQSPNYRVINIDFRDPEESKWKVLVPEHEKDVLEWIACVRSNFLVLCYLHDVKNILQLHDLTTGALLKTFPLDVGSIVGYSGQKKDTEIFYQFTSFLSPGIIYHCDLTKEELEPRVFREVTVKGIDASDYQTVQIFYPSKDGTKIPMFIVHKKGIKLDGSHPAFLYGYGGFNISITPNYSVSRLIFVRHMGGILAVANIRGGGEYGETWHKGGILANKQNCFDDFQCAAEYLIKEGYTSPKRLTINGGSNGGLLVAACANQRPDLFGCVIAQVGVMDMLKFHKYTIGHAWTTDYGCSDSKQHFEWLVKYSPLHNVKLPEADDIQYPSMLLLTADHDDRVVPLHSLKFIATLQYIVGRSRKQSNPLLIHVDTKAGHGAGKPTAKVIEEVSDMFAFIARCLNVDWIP

Sequence of Dipeptidyl peptidase 4 (P27487 whole entry): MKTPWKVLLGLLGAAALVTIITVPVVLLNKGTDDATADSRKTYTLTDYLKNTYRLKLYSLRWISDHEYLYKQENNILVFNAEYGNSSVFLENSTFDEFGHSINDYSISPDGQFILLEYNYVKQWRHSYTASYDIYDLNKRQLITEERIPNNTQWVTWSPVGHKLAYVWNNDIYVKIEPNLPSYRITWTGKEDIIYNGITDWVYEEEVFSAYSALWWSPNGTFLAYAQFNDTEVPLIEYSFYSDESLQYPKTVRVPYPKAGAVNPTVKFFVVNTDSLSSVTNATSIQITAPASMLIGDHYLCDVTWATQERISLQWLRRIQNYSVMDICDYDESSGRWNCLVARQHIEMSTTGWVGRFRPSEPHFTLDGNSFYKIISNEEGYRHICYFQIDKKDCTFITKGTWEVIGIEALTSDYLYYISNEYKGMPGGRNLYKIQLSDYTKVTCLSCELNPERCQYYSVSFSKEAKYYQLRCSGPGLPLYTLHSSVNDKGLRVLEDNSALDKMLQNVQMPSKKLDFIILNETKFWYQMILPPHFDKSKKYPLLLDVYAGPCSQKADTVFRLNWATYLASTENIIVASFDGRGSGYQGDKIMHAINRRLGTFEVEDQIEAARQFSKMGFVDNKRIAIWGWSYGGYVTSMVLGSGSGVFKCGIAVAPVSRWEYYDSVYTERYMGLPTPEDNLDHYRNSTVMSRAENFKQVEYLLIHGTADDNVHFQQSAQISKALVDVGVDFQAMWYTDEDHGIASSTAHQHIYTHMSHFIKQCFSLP

## N[C@H](C(=O)N1CCCC1)[C@H]1CC[C@@H](O)C1
[1]
  IC50: > 100 µM
Dipeptidyl peptidase 4
  IC50: 4.6 µM
Dipeptidyl peptidase 2
  IC50: 50 µM
Prolyl endopeptidase
  IC50: > 100 µM
